The values that follow come from ChEMBL document CHEMBL3259753, “Synthesis, structure-activity relationships and biological evaluation of dehydroandrographolide and andrographolide derivatives as novel anti-hepatitis B virus agents” (Bioorg Med Chem Lett, 2014).

Structures are written as SMILES.

A short description of series [1]: Cytotoxicity against human HepG2.2.15 cells by MTT assay. The format is cell-based, HepG2 2.2.15.
The nature of series [2]: Selectivity index, ratio of CC50 for human HepG2.2.15 cells to IC50 for HBV infected in human HepG2.2.15 cells assessed as inhibition of hepatitis B e antigen secretion. It is filed as functional.
Series [3] relates to Hepatitis B virus. Put plainly: Antiviral activity against HBV infected in human HepG2.2.15 cells assessed as inhibition of hepatitis B e antigen secretion by ELISA. It is filed as functional, organism-based. The conditions noted are these: HepG2 2.2.15. For orientation: ELISA stands for enzyme-linked immunosorbent assay.
In series [4] the test system is Hepatitis B virus. Description: Antiviral activity against HBV infected in human HepG2.2.15 cells assessed as inhibition of DNA replication. It is filed as functional, organism-based. To be noted: HepG2 2.2.15.
A short description of series [5]: Selectivity index, ratio of CC50 for human HepG2.2.15 cells to IC50 for HBV infected in human HepG2.2.15 cells assessed as inhibition of hepatitis B surface antigen secretion. The format is functional.
The subject of series [6] is Hepatitis B virus. Description: Antiviral activity against HBV infected in human HepG2.2.15 cells assessed as inhibition of hepatitis B surface antigen secretion by ELISA. It is filed as functional, organism-based. The conditions noted are these: HepG2 2.2.15.
A short description of series [7]: Selectivity index, ratio of CC50 for human HepG2.2.15 cells to IC50 for HBV infected in human HepG2.2.15 cells assessed as inhibition of DNA replication. It is filed as functional.
Series [8] in a line: Octanol-water partition coefficient, log P of the compound at 30 degC by HPLC analysis. It is filed as physicochemical. In a few lines:
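Shake-flask method: solutes equilibrated between octanol and water. Compound concentration in the octanol phase determined by HPLC. LogP determined at 30 °C.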

Consider `C=C1CC[C@@H]2[C@](C)(COC(=O)c3cccs3)[C@H](O)CC[C@@]2(C)[C@@H]1/C=C/C1=CCOC1=O`, for which, in series [1], the CC50 (in general, the concentration at which the toxic effect on the cells reaches its halfway point) was determined as 557 µM. In addition, the “Ratio CC50/IC50” value is recorded as 19.1 in series [2], 3.4 in series [5] and 25.2 in series [7]. The IC50 – broadly, the midpoint of a concentration-inhibition curve – in series [3] amounted to 29.2 µM; in series [4], 22.1 µM; in series [6] it was 162 µM.
In series [1], `C=C1CC[C@@H]2[C@](C)(CO)[C@H](OC(=O)c3cccnc3)CC[C@@]2(C)[C@@H]1C/C=C1\C=COC1=O` came in with a CC50 of 337 µM. Also, the values for the IC50 in series [3], in series [4] and in series [6] were 714 µM, 38.4 µM and 261 µM, respectively. The “Ratio CC50/IC50” value is reported as 1.3 in series [5] and 8.8 in series [7].
`C[C@H](Cn1cnc2c(N)ncnc21)OCP(=O)(O)O` [TENOFOVIR ANHYDROUS] yielded a CC50 in series [1] of more than 1720 µM. The “Ratio CC50/IC50” value in series [2] is more than 1.4; in series [5], more than 1.2; in series [7] it was more than 2417.3. Further, the IC50 stood at 0.71 µM in series [4] and 1390 µM in series [6].
Compound `C=C1CC[C@@H]2[C@](C)(COC(C)=O)[C@H](OC(C)=O)CC[C@@]2(C)[C@@H]1C/C=C1\C=COC1=O` showed a CC50 in series [1] of 297 µM. The results for the “Ratio CC50/IC50” value in series [2], in series [5] and in series [7] were 1.1, 1.2 and 7.6, respectively. For the same compound, the IC50 in series [3] was determined as 260 µM; in series [4], 39.6 µM; in series [6], 251 µM.
With `C=C1CC[C@@H]2[C@](C)(CO)[C@H](O)CC[C@@]2(C)[C@@H]1/C=C/C1=CCOC1=O`, in series [1], the CC50 worked out at 197 µM. Moreover, the IC50 in series [4] came to 22.6 µM. Moreover, in series [8], the logP – broadly, the decadic logarithm of the partition coefficient of the neutral form, usually between octanol and water – worked out at 1.44. Also, in series [7], the “Ratio CC50/IC50” value was determined as 8.7.
In series [1], `C=C1CC[C@@H]2[C@](C)(CO)[C@H](O)CC[C@@]2(C)[C@@H]1/C=C/C1=CC(CO)(CO)OC1=O` showed a CC50 of 954 µM. Also, the figures for the “Ratio CC50/IC50” value in series [2], in series [5] and in series [7] were 1.1, 13 and 6.2, respectively. Also, the IC50 in series [3] is 860 µM; in series [4], 154 µM; in series [6] it was 74 µM.
With `C=C1CC[C@@H]2[C@](C)(COC(=O)c3ccco3)[C@H](O)CC[C@@]2(C)[C@@H]1/C=C/C1=CCOC1=O`, the CC50 in series [1] was determined as 92 µM. Moreover, the “Ratio CC50/IC50” value in series [2] was 1.2; in series [5] it was 4.6; in series [7], 9.9. For the same compound, the IC50 in series [3] came to 77.5 µM; in series [4] it was 9.3 µM; in series [6], 19.2 µM.
In the case of `C=C1CC[C@@H]2[C@](C)(COC(=O)/C=C/c3cc(OC)c(OC)c(OC)c3)[C@H](O)CC[C@@]2(C)[C@@H]1/C=C/C1=CCOC1=O`, the CC50 in series [1] was more than 1710 µM. The “Ratio CC50/IC50” value is more than 8.5 in series [2] and more than 165.1 in series [7]. The values for the IC50 in series [3] and in series [4] were 201 µM and 10.3 µM, respectively. The logP in series [8] (read-out: logP) is 1.78.
As to `C=C1CC[C@@H]2[C@](C)(COC(=O)c3cccs3)[C@H](O)CC[C@@]2(C)[C@@H]1C/C=C1\C=COC1=O`, in series [1], the CC50 worked out at 2470 µM. The “Ratio CC50/IC50” value in series [2] amounted to 125; in series [5], 20.3; in series [7] it was 104.9. Further, the IC50 is 19.7 µM in series [3], 23.5 µM in series [4] and 121 µM in series [6].
Regarding `C=C1CC[C@@H]2[C@](C)(CO)[C@H](OC(=O)c3cccs3)CC[C@@]2(C)[C@@H]1C/C=C1\C=COC1=O`, half-maximal cytotoxicity in series [1] (CC50) was put at 257 µM. Besides, the IC50 in series [3] is more than 2200 µM; in series [4] it was 8.1 µM; in series [6], 41 µM. Moreover, the “Ratio CC50/IC50” value in series [5] stood at 6.2; in series [7] it was 31.8.
In series [1], `C=C1CC[C@@H]2[C@](C)(COC(=O)c3cccnc3)[C@H](O)CC[C@@]2(C)[C@@H]1/C=C/C1=CCOC1=O` returned a CC50 of 113 µM. Moreover, the entries for the “Ratio CC50/IC50” value in series [2], in series [5] and in series [7] were 1.8, 2.8 and 5.1, respectively. Besides, the IC50 in series [3] is 63.5 µM; in series [4] it was 22.1 µM; in series [6], 40 µM.
In series [1], `C=C1CC[C@@H]2[C@](C)(COC(=O)c3ccccc3C(=O)O)[C@H](O)CC[C@@]2(C)[C@@H]1C/C=C1\C=COC1=O` had a CC50 of 450 µM. Moreover, the “Ratio CC50/IC50” value in series [2] came out at 1.5; in series [7] it was 11.4. Further, the IC50 in series [3] worked out at 293 µM; in series [4], 39.4 µM; in series [6] it was 1320 µM.
Turning to `C=C1CC[C@@H]2[C@](C)(COC(=O)c3cccs3)[C@H](OC(=O)c3cccs3)CC[C@@]2(C)[C@@H]1/C=C/C1=CCOC1=O`, the CC50 in series [1] is more than 1540 µM. The “Ratio CC50/IC50” value in series [2] is listed as more than 1.8; in series [5] it was more than 1; in series [7], more than 8.3. Moreover, the IC50 in series [3] came to 822 µM; in series [4], 185 µM; in series [6], 1450 µM.
On to `C=C1CC[C@@H]2[C@](C)(COC(=O)/C=C/c3ccccc3)[C@H](O)CC[C@@]2(C)[C@@H]1/C=C/C1=CCOC1=O`, for which, in series [1], it took 183 µM to reach half-maximal cytotoxicity (CC50). Besides, the “Ratio CC50/IC50” value in series [2] is listed as 6.3; in series [5], 10.2; in series [7] it was 15.5. For the same compound, the results for the IC50 in series [3], in series [4] and in series [6] were 28.9 µM, 14.6 µM and 18 µM, respectively.
Regarding `C=C1CC[C@@H]2[C@](C)(CO)[C@H](OC(C)=O)CC[C@@]2(C)[C@@H]1C/C=C1\C=COC1=O`, the CC50 in series [1] is 872 µM. The entries for the “Ratio CC50/IC50” value in series [2], in series [5] and in series [7] were 3.6, 2.7 and 19.6, respectively. The IC50 in series [3] was 241 µM; in series [4] it was 44.4 µM; in series [6], 318 µM.
For `C[C@]1(CO)[C@H]2CC[C@@]3(CO3)[C@@H](/C=C/C3=CCOC3=O)[C@]2(C)CC[C@H]1O`, the CC50 in series [1] worked out at 1840 µM. In addition, the IC50 in series [4] was 78 µM; in series [6], 1290 µM. The “Ratio CC50/IC50” value in series [5] is 1.4; in series [7] it was 23.6.
`C=C1CC[C@@H]2[C@](C)(CO)[C@H](O)CC[C@@]2(C)[C@@H]1C/C=C1/C(=O)OC[C@H]1O` [ANDROGRAPHOLIDE]: half-maximal cytotoxicity in series [1] (CC50) was put at 198 µM. Also, the IC50 in series [4] was found to be 54.1 µM. For the same compound, the logP in series [8] (read-out: logP) amounted to 0.52. Moreover, in series [7], the “Ratio CC50/IC50” value was 3.7.
For the compound `C=C1CC[C@@H]2[C@](C)(COC(C)=O)[C@H](O)CC[C@@]2(C)[C@@H]1C/C=C1\C=COC1=O`, it took 334 µM to reach half-maximal cytotoxicity in series [1] (CC50). Besides, the “Ratio CC50/IC50” value in series [2] stood at 1.1; in series [5], 1.2; in series [7], 7.6. For the same compound, the IC50 was 289 µM in series [3], 44.1 µM in series [4] and 280 µM in series [6].
`C=C1CC[C@H]2[C@@](C)(CCC(=O)[C@@]2(C)C=O)[C@@H]1C/C=C1\C=COC1=O` gave a CC50 in series [1] of 964 µM. For the same compound, the IC50 in series [4] was 169 µM; in series [6], 518 µM. For the same compound, the “Ratio CC50/IC50” value in series [5] was determined as 1.9; in series [7] it was 5.7.
